Compound activity (PubChem BioAssay)
ANO1 activ: activates or potentiates the mouse TMEM16A chloride channel | HEK293 TMEM16A/YFP-H148Q/I152L, iodide quench fluorescence; stronger effect = lower value | 340,000 compounds, 0.3% hits | AID 623877 | Q8BHY3 | B-score at 10 µM;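 active = fluorescence-ratio B-score plate-corrected deviation score at least 3 library SD below zero, with starting fluorescence score within 5 deviations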;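 also: channel opened by trigger with iodide after compound preincubation; score built on the fluorescence ratio of max minus min over baseline; more negative score means more quench and so TMEM16A activation or potentiation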
Target sequence (Q8BHY3 whole entry, looked up): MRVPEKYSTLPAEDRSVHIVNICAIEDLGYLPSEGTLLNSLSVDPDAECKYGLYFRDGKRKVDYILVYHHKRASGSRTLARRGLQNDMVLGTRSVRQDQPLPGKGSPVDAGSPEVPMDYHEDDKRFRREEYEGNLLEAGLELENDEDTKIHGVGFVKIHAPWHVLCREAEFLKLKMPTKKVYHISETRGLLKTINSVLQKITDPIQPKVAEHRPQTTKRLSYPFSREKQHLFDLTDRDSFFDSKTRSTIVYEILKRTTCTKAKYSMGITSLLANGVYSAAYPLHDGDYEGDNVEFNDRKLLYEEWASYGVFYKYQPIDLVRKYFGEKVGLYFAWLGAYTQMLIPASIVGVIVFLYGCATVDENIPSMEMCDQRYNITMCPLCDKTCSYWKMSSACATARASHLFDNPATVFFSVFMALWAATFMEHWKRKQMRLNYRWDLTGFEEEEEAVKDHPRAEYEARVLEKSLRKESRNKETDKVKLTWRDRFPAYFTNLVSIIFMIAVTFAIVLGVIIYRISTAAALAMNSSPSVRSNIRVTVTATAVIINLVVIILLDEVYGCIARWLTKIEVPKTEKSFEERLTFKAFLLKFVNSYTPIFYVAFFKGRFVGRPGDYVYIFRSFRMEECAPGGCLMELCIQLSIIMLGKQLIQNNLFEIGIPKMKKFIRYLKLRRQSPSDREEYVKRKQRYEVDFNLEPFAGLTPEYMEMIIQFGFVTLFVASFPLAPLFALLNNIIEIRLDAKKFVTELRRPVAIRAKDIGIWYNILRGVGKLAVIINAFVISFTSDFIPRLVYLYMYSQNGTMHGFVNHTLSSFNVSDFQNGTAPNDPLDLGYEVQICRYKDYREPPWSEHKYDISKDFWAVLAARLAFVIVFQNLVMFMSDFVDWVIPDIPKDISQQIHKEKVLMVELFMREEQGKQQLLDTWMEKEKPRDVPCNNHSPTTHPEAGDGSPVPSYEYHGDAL
CRFBP-R2 block: blocks CRF-induced signaling of the CRF-BP/CRF-R2 complex; HEK293 CRF-R2/CRF-BP, CRF-induced calcium fluorescence; inhibition, % at 11.8 µM; 350,000 compounds, 0.59% hits; AID 588475;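 active = inhibition of the ligand-induced calcium signal above about 50% at the single tested concentration, limit read from the data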
TAAR1 antag: human TAAR1 antagonism; 360,000 compounds, 1.5% hits; inhibition, % at 3 µM; Q96RJ0; AID 624466; CHO RD-HGA16 TAAR1, Fluo-8 calcium fluorescence, antagonist;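 active = inhibition above a per-plate cutoff, the mean inhibition of test compounds on that plate plus 3 SD, cut at about 49% in these data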;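 also: 0% = DMSO plus EC80 beta-PEA response and 100% = DMSO alone without agonist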
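System: CHO RD-HGA16 cells bearing hTAAR1. Reagent: EC80 β-phenethylamine stimulus. Schedule: seeding 17-24 h prior, 75-min 37 °C, 30-min RT dye loading. Signal: Fluo-8 intracellular calcium dye fluorescence, real-time kinetic reads. Read-out: % inhibition from peak post-agonist over basal fluorescence ratio. Benchmarks: vehicle wells and EC80 agonist wells. Replicates: n of 1.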
CRFBP-R2 agonist: agonists of human CRF-binding protein/CRF-R2 receptor complex | HEK293 CRF-R2/CRF-BP, calcium dye fluorescence (FLIPR); percent of saturating CRF peptide response | 350,000 compounds, 0.46% hits | activation, % at 13.2 µM;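 active = activation of at least 50%, plus an integration ratio under a set limit after plate pattern correction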;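 also: plate controls were neutral control wells without compound for no effect and CRF at EC100 for full effect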
TAAR1 agonist: human TAAR1 agonism; Q96RJ0; 360,000 compounds, 0.99% hits; AID 624467; activation, % at 3 µM; CHO RD-HGA16 TAAR1, Fluo-8 calcium fluorescence; vehicle wells 0%, saturating PEA agonist 100%;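 active = activation above the mean activation of all test compounds in the run plus 3 SD, cut at about 38% in these data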
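Test system: RD-HGA16 (CHO) cells co-expressing Gα16 and hTAAR1 / Benchmarks: DMSO vehicle as 0%, PEA at EC100 as 100% / Repeats: no replicates (n 1) / Measure: % activation from peak over basal fluorescence ratio, DMSO-to-PEA scaled / Timing: 17-24 h plating, Fluo-8 75 min 37 °C, 30 min RT / Technique: kinetic Fluo-8 calcium fluorescence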
TMEM16A inh: blocks the mouse calcium-activated chloride channel TMEM16A. HEK293 TMEM16A/YFP iodide influx fluorescence, ionomycin. 310,000 compounds, 1.2% hits. normalized B-score (activity score, 25-100; higher = stronger inhibition) at 10 µM. Q8BHY3. AID 588511;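 active = ratio plate-corrected score three or more library SD toward inhibition, starting fluorescence score within five deviations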;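 also: score derived from kinetic fluorescence span divided by baseline fluorescence per well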
Numbers without * were called inactive; i = inactive; . = not tested or not shown. The list is not random: actives were taken first. Their share in the collection is about 3.9%.

SMILES | ANO1 activ | CRFBP-R2 block | TAAR1 antag | CRFBP-R2 agonist | TAAR1 agonist | TMEM16A inh
CCCc1nc2sc3ccccc3c(=O)c2c(=O)n1Cc1ccco1 | i | -142 | 1 | 55* | 68* | .
CC(=O)c1ccc(-n2c(-c3cc(-c4ccco4)[nH]n3)n[nH]c2=S)cc1 | -12* | -13 | -2 | -1 | -2 | i
NC(=O)C1(N2CCCCC2)CCN(C(=O)Nc2ccccc2C(F)(F)F)CC1 | . | -22 | 11 | 0 | 2 | 100*
CCc1ccc(-n2cccc2/C=C2/C(=N)N3C(=NC2=O)SN=C3S(C)(=O)=O)cc1 | i | 37 | 57* | 1 | 1 | 100*
CCOC(=O)c1ccc(N2CCN(c3ccc(F)cc3)CC2)c(NC(=O)Nc2cccc(OC)c2)c1 | i | 5 | 58* | 2 | 9 | i
O=C1c2ccccc2[C@@H]2Cc3csc[n+]3[C@H]12 | . | . | 7 | . | 4 | .
Cc1[nH]n(C(N)=S)c(=O)c1N=Nc1cc(-c2ccc(Br)cc2)[nH]n1 | i | 80* | 3 | 1 | 0 | i
COc1ccc(O)c(C(=O)c2cc(C(=O)NCCc3ccccc3)c(=O)n(CCc3ccccc3)c2)c1 | i | 5 | 51* | -1 | 2 | i
CCOC(=O)c1c(-c2ccsc2)csc1N | i | 10 | 2 | -2 | 7 | i
O=C(Nc1cccc2c1[nH]c1ccccc12)C(F)(F)F | i | 8 | 9 | 1 | 7 | 25*
CCCc1c(-c2cccc(F)c2)ncn1CCc1ccccc1OC | . | . | 13 | . | 19 | .
COC(C(=O)Nc1ccc(C(N)=O)cc1)c1ccccc1 (configuration not stated) | i | -8 | 0 | 32 | 1 | i
O=C(NC1CC1)c1cc(-c2ccccn2)nc2ccccc12 | i | 14 | 23 | 0 | 9 | i
CC(=O)N/C(=N/c1nc(C)cc(C)n1)Nc1cccc(C)c1C | i | -2 | -6 | -3 | 2 | i
COc1ccc(N(CC(=O)NCCSc2ccccn2)S(=O)(=O)c2ccc(C)cc2)cc1OC | i | 55* | 5 | -1 | 12 | i
CC(=O)N1CCSc2ccc(S(=O)(=O)NCCc3ccc(C)cc3)cc21 | i | 7 | 0 | 0 | 22 | i
Nc1ncnc2c1ncn2[C@@H]1O[C@H](CNS(=O)(=O)c2cc3ccccc3s2)[C@@H](O)[C@H]1O | . | 9 | 7 | 0 | 1 | .
O=S(=O)(NCc1ccc(F)cc1)c1ccc(-n2cccn2)cc1 | i | -7 | 8 | -2 | 1 | i
O=C(N/N=C/c1cc(Br)cc(Br)c1O)c1cccc(S(=O)(=O)N2CCOCC2)c1 | i | -54 | -18 | 69* | 1 | i
CCOc1ccc(Oc2ccc(S(=O)(=O)N3CCOCC3)cc2N)cc1 | i | 39 | -3 | -3 | 8 | i
COc1ccc(C2=NO[C@@](CC(=O)O)(C(=O)Nc3ccc4c(c3)OCCO4)C2)cc1 | i | -29 | -23 | 0 | 9 | i
N#CC1=C(N)Oc2ccc3ccc(O)cc3c2C1c1ccsc1 (configuration not stated) | i | -44 | 0 | 71* | 35 | .
c1coc(CNc2nc(-c3cccs3)cs2)c1 | i | 6 | -5 | -1 | 0 | i
CC(C)(C)n1nnnc1C(c1ccc(Cl)cc1)N(Cc1cccnc1)Cc1ccco1 (configuration not stated) | i | 59* | 5 | 8 | 1 | i
O=C(CNC(=O)COc1ccccc1)NCc1cccnc1 | i | 5 | -6 | 0 | 0 | i
SMILES | ANO1 activ | CRFBP-R2 block | TAAR1 antag | CRFBP-R2 agonist | TAAR1 agonist | TMEM16A inh
COc1cc(OC)cc(C(=O)NCC(=O)OCC(=O)/C=C2/N(C)c3ccccc3C2(C)C)c1 | i | 19 | 37 | -1 | 4 | i
O=C(NCCN1C(=O)S/C(=C\c2ccccc2F)C1=O)C1CC(=O)N(Cc2ccccc2)C1 (configuration not stated) | i | -18 | 54* | -3 | 27 | .
CCC1Sc2ccccc2N(CC(=O)NCc2ccc3c(c2)OCO3)C1=O (configuration not stated) | i | 14 | 50* | -2 | 17 | i
COc1ncnc2c1ncn2CCCN1CCN(c2ccccn2)CC1 | . | 5 | -5 | 0 | 4 | .
CCOC(=O)C1=C(COC(=O)/C=C/c2ccco2)NC(=O)NC1C (configuration not stated) | i | 0 | -9 | 2 | 11 | i
C=CC[C@H](CC(=O)N(CCO)Cc1ccccc1)C(=O)N[C@@H](C)COC(=O)[C@@H](CC=C)Cc1ccc(F)cc1 | i | 8 | 54* | -4 | 20 | .
O=c1oc2c(CN3CCCCC3)c(O)ccc2cc1-c1nc2ccccc2[nH]1 | i | -71 | 0 | 97* | 3 | .
O=S(=O)(Nc1ncnc2sc3c(c12)CCC3)c1ccc(Cl)s1 | i | 27 | 10 | 0 | 2 | 25*
O=C(CCSCc1ccccc1F)NCCc1ccccc1 | i | -9 | 76* | 1 | 39* | i
Cc1c(N=Nc2c(-c3ccc([N+](=O)[O-])cc3)[nH]n(C(N)=S)c2=O)cccc1[N+](=O)[O-] | i | 66* | 5 | 42 | 11 | .
CCCCC1(C)OC(=O)C(=Cc2ccc(N(CC)CC)cc2)C(=O)O1 (configuration not stated) | i | -51 | 19 | 59* | 46* | i
CN(CC(=O)Nc1cc(C(F)(F)F)ccc1-n1cncn1)Cc1ccccc1N1CCOCC1 | . | -2 | 8 | 0 | 4 | .
COc1ccc(O)c(C(=O)c2cc(C#N)c(=O)n(-c3ccc(Cl)cc3)c2)c1 | -4.6* | 4 | -18 | 31 | 4 | i
Cc1cc(OC(=O)c2cc([N+](=O)[O-])ccc2Cl)c([N+](=O)[O-])c(=O)[nH]1 | i | 3 | 0 | 0 | 0 | i
CCOC(=O)C1CCCN(c2nc(C)nc3c2oc2ccccc23)C1 (configuration not stated) | i | 7 | 13 | 0 | 15 | 25*
COc1ccc(NC(=O)CCc2nnc3ccc(N4CCC5(CC4)OCCO5)nn23)cc1 | i | 4 | -21 | 3 | 6 | i
CN(C)c1ccc2c(=O)c3ccccc3oc2n1 | . | . | -1 | . | 1 | .
CCOC(=O)c1ccc(NC(=O)c2c(C)[nH]c(C(=O)OCC)c2C)cc1 | i | -26 | 20 | 0 | 5 | i
CC(=O)[C@@]1(O)Cc2c(O)c3c(c(O)c2[C@H](O[C@H]2C[C@H](N)[C@H](O)[C@H](C)O2)C1)C(=O)c1ccccc1C3=O | . | . | 44 | . | 66* | .
CC1(C)Cc2c(sc(/N=C/N3CCCC3)c2C#N)C(C)(C)N1 | i | 62* | -13 | 10 | 1 | i
CCN1C(=O)C(CC(=O)Nc2ccc(OC)cc2)N(CCc2ccc(OC)cc2)C1=S (configuration not stated) | i | -32 | 51* | 9 | 28 | i
CC(C)(C)OC(=O)N1CCc2onc(-c3ccccc3[N+](=O)[O-])c2C1=O | . | . | 0 | . | 0 | .
NC(c1csc(Nc2nncc3ccccc23)n1)c1ccccc1Cl (configuration not stated) | . | . | 40 | . | 50* | .
